Columns and labels:
PKA = PKA (Homo sapiens, UniProt P17612); test: Kinase activity screening; format: biochemical; conditions: FX-9 at 2.5 μM, ATP at Km (10 μM)
Summary of the method: (§1)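 Radiometric substrate-phosphorylation screen covering a panel of 58 human kinases run by a contract service. […] Activity is given as a percentage of mean activity in positive control samples (100%). Values <30% were scored strong hits, 30–70% partial hits and >70% no hit.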

DRAK1 = DRAK1 (Homo sapiens, UniProt Q9UEE5); test: Kinase activity screening; format: biochemical; conditions: FX-9 at 2.5 μM, ATP at Km (10 μM)
Summary of the method: as §1

CEM cells = test: Apoptosis, Annexin V FITC / propidium iodide flow cytometry; format: cell-based, human; conditions: 5 μM, 72 h, DMSO 7.3%
Lyn = Lyn (Homo sapiens, UniProt P07948); test: Kinase activity screening; format: biochemical; conditions: FX-9 at 2.5 μM, ATP at Km (70 μM)
Sequence of Lyn (P07948 whole entry): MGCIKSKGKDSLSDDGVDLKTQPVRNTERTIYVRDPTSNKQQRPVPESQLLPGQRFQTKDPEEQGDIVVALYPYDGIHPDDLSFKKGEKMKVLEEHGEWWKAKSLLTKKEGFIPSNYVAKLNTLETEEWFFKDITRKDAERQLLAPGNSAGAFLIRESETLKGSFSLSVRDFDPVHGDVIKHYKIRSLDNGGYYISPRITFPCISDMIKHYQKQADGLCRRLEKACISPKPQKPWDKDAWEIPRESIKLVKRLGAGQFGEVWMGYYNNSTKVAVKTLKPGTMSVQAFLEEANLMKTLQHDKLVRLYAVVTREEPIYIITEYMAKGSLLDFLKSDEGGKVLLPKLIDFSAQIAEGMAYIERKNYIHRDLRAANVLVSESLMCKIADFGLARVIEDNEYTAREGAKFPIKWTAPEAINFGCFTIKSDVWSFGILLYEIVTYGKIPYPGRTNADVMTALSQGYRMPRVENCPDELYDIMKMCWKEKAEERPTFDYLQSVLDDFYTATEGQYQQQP
Summary of the method: as §1

PRAK = PRAK (Homo sapiens, UniProt Q8IW41); test: Kinase activity screening; format: biochemical; conditions: FX-9 at 2.5 μM, ATP at Km (15 μM)
Summary of the method: (§2)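 Radiometric kinase-panel screen of 58 human kinases, measuring substrate phosphorylation. […] Activity is given as % of the mean positive-control kinase activity (100%). Below 30% counts as a strong hit, 30–70% as a partial hit, and above 70% as no hit.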

p70S6K = p70S6K (Homo sapiens, UniProt P23443); test: Kinase activity screening; format: biochemical; conditions: FX-9 at 2.5 μM, ATP at Km (15 μM)
Summary of the method: as §2

MST1 = MST1 (Homo sapiens, UniProt Q13043); test: Kinase activity screening; format: biochemical; conditions: FX-9 at 2.5 μM, ATP at Km (90 μM)
Summary of the method: as §1

cleaved caspase 3 = test: Western blot, RS4; format: cell-based, human; conditions: RS4;11, 2.5 μM and 5.0 μM, 48 h
Summary of the method: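 SEM and RS4;11 cells were exposed to 2.5 or 5.0 μM test compound, or DMSO, for 48 h. Lysates of 1–5×10^6 cells were made in RIPA buffer with sonication. Cleaved caspase 3 was detected by western blot on PVDF with near-infrared imaging, using GAPDH as loading control.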

PI3 Kinase (p110d/p85a) = PI3 Kinase (p110d/p85a) (Homo sapiens, UniProt O00329); test: Kinase activity screening; format: biochemical; conditions: FX-9 at 2.5 μM, ATP at Km (200 μM)
Summary of the method: as §1

EphA5 = EphA5 (Homo sapiens, UniProt P54756); test: Kinase activity screening; format: biochemical; conditions: FX-9 at 2.5 μM, ATP at Km (10 μM)
Summary of the method: as §1

PI3 Kinase (p110b/p85a) = PI3 Kinase (p110b/p85a) (Homo sapiens, UniProt P42338); test: Kinase activity screening; format: biochemical; conditions: FX-9 at 2.5 μM, ATP at Km (200 μM)
Summary of the method: as §1

ROCK-I = ROCK-I (Homo sapiens, UniProt Q13464); test: Kinase activity screening; format: biochemical; conditions: FX-9 at 2.5 μM, ATP at Km (70 μM)
Summary of the method: as §2

SEM cells [1] = test: WST-1 metabolic activity assay; format: cell-based; conditions: Homo sapiens, 72 h, read-out: metabolic activity
Summary of the method: (§3)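 Test compound came from a 10 mM DMSO stock. Cells were seeded at 5×10^4/well in triplicate with 5 or 10 μM final compound; controls got matched DMSO. After 72 h at 37°C, 5% CO2, WST-1 was added for a further 3 h. Absorbance was read at 450 nm (reference 620 nm), and metabolic activity given as % of DMSO control.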

IGF-1R = IGF-1R (Homo sapiens, UniProt P08069); test: Kinase activity screening; format: biochemical; conditions: FX-9 at 2.5 μM, ATP at Km (200 μM)
Summary of the method: as §1

MLK1 = MLK1 (Homo sapiens, UniProt P80192); test: Kinase activity screening; format: biochemical; conditions: FX-9 at 2.5 μM, ATP at Km (45 μM)
Summary of the method: as §1

PI3 Kinase (p120g) = PI3 Kinase (p120g) (Homo sapiens, UniProt P48736); test: Kinase activity screening; format: biochemical; conditions: FX-9 at 2.5 μM, ATP at Km (100 μM)
Sequence of PI3 Kinase (p120g) (P48736 whole entry): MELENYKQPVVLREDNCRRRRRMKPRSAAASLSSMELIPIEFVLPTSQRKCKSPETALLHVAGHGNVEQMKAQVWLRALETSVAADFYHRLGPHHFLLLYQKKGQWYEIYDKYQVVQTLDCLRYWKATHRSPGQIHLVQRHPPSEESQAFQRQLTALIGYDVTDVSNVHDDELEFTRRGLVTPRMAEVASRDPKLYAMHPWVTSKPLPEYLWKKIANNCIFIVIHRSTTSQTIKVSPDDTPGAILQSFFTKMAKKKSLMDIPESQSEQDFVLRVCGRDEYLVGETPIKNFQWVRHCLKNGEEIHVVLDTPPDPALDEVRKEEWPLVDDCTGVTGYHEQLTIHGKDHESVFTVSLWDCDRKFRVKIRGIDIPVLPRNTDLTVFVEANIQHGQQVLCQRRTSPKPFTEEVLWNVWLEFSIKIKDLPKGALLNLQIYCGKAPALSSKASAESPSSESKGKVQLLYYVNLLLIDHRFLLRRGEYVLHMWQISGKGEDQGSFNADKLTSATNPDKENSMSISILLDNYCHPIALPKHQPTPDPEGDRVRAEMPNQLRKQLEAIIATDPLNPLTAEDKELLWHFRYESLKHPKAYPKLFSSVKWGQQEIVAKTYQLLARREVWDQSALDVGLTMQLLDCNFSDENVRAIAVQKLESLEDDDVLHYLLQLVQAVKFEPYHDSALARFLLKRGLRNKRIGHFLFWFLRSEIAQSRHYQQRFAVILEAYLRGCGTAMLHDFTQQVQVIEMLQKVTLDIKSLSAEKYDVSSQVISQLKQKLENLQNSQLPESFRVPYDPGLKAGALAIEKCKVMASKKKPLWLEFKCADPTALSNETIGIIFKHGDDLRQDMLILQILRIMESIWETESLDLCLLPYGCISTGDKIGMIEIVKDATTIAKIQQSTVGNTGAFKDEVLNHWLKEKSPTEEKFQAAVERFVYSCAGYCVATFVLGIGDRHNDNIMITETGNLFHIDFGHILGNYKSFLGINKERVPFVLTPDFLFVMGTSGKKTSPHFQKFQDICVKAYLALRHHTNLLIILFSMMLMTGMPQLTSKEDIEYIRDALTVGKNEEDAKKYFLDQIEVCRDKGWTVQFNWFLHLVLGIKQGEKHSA
Summary of the method: as §1

Jurkat cells [2] = test: Proliferation, viable cell count by trypan blue exclusion; format: cell-based, human; conditions: 72 h
Summary of the method: (§4)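 Human B-ALL (SEM, RS4;11) and T-ALL (Jurkat, CEM) lines were grown with 10% heat-inactivated FBS and penicillin/streptomycin at 37°C, 5% CO2. Cells took test compound at 0.1–5.0 μM (methods: 0.5–5.0 μM) or DMSO for up to 72 h. Viable cells were counted by trypan blue exclusion and expressed relative to control (100%). IC50 came from three separate experiments, each in triplicate.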

CDK6/cyclinD3 = CDK6/cyclinD3 (Homo sapiens, UniProt Q00534); test: Kinase activity screening; format: biochemical; conditions: FX-9 at 2.5 μM, ATP at Km (200 μM)
Sequence of CDK6/cyclinD3 (Q00534 whole entry): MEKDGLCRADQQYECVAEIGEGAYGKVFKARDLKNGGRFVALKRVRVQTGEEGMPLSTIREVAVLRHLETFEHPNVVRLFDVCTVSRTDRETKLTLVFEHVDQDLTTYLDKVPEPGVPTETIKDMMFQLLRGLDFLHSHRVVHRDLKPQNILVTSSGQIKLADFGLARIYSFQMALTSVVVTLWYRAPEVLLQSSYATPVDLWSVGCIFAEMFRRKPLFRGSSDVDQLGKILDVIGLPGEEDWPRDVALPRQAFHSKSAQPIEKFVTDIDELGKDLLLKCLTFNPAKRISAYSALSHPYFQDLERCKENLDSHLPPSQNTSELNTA
Sequence of CDK6/cyclinD3 (P30281 whole entry partner): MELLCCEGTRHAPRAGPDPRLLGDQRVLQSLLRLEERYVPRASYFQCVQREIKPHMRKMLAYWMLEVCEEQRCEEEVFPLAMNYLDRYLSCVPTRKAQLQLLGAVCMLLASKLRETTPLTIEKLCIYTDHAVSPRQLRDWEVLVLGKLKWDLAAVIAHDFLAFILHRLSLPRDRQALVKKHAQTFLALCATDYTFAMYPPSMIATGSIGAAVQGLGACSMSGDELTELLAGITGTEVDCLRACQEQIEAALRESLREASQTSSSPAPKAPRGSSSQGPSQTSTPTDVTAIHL
Summary of the method: as §1

SEM cells [3] = test: Apoptosis, Annexin V FITC / propidium iodide flow cytometry; format: cell-based, human; conditions: 5 μM, 72 h, DMSO 7.4%
NEK2 = NEK2 (Homo sapiens, UniProt P51955); test: Kinase activity screening; format: biochemical; conditions: FX-9 at 2.5 μM, ATP at Km (120 μM)
Summary of the method: as §1

RS4;11 cells = test: Proliferation, viable cell count by trypan blue exclusion; format: cell-based, human
Summary of the method: as §4

c-RAF = c-RAF (Homo sapiens, UniProt P04049); test: Kinase activity screening; format: biochemical; conditions: FX-9 at 2.5 μM, ATP at Km (120 μM)
Sequence of c-RAF (P04049 whole entry): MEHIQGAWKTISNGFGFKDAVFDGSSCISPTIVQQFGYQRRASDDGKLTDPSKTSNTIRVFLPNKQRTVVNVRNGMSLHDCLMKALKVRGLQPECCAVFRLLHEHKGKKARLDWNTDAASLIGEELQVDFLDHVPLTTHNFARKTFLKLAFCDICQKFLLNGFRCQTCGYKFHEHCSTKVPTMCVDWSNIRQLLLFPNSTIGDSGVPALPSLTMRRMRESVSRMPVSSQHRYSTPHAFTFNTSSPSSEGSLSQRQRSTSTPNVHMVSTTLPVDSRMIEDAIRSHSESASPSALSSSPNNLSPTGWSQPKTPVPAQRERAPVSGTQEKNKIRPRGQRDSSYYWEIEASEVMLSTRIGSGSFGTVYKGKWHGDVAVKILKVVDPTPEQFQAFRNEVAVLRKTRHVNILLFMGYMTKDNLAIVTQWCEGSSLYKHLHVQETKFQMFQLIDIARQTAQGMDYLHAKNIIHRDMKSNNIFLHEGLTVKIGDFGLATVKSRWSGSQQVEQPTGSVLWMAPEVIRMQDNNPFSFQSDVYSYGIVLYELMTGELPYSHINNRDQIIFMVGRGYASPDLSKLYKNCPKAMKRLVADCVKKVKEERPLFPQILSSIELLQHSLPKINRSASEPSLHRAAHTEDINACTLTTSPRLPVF
Summary of the method: as §2

SRPK1 = SRPK1 (Homo sapiens, UniProt Q96SB4); test: Kinase activity screening; format: biochemical; conditions: FX-9 at 2.5 μM, ATP at Km (10 μM)
Summary of the method: as §2

ASK1 = ASK1 (Homo sapiens, UniProt Q99683); test: Kinase activity screening; format: biochemical; conditions: FX-9 at 2.5 μM, ATP at Km (200 μM)
Sequence of ASK1 (Q99683 whole entry): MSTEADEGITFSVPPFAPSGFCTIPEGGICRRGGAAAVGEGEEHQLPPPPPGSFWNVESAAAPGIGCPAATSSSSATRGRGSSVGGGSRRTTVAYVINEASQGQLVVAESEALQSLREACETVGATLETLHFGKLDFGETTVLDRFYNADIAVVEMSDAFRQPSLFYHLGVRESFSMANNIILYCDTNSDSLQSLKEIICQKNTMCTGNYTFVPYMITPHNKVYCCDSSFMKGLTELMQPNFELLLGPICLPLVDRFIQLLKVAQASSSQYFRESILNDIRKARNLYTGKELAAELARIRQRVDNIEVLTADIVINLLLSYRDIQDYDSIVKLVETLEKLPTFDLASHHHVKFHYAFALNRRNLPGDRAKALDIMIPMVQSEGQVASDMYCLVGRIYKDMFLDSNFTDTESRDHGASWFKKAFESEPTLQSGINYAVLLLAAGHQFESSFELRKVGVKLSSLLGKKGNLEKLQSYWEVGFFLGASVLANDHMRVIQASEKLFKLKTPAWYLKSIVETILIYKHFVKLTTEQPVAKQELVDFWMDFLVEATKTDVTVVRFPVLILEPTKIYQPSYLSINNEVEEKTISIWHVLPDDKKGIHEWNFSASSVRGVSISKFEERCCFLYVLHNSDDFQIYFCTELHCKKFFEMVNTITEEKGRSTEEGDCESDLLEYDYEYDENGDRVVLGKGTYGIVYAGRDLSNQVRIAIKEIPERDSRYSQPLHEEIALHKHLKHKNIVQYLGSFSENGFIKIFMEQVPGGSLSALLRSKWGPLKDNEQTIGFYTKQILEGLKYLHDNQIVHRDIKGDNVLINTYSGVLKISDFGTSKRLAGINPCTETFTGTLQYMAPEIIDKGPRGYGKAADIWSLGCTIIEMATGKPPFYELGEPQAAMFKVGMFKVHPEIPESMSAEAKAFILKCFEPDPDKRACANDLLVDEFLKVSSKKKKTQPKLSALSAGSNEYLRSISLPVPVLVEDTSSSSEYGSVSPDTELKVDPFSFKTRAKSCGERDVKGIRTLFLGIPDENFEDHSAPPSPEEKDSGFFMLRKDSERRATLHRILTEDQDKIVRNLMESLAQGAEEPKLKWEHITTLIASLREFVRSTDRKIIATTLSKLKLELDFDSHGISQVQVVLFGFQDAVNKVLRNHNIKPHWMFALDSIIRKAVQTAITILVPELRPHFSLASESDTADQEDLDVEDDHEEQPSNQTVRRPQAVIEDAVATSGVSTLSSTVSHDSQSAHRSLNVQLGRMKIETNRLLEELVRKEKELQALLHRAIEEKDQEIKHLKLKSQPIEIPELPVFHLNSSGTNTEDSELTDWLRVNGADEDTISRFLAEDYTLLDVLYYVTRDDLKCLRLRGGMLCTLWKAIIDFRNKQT
Summary of the method: as §1

AMPKα1 = AMPKα1 (Homo sapiens, UniProt Q13131); test: Kinase activity screening; format: biochemical; conditions: FX-9 at 2.5 μM, ATP at Km (45 μM)
Summary of the method: as §1

p-p38 = test: Western blot, SEM cells; format: cell-based, human; conditions: 2.5 μM or 5.0 μM, 48 h
Summary of the method: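 SEM or RS4;11 cells took DMSO, 2.5 or 5.0 μM test compound for 48 h. Cells (1–5×10^6) were lysed in RIPA buffer with sonication, run on SDS gels, blotted to PVDF and imaged by near-infrared fluorescence. Bands were normalised to GAPDH, and the phospho/total protein ratio was set relative to DMSO control (=1).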

Jurkat cells [4] = test: WST-1 metabolic activity assay; format: cell-based; conditions: Homo sapiens, 72 h, read-out: metabolic activity
Summary of the method: as §3

PKCθ = PKCθ (Homo sapiens, UniProt Q04759); test: Kinase activity screening; format: biochemical; conditions: FX-9 at 2.5 μM, ATP at Km (15 μM)
Sequence of PKCθ (Q04759 whole entry): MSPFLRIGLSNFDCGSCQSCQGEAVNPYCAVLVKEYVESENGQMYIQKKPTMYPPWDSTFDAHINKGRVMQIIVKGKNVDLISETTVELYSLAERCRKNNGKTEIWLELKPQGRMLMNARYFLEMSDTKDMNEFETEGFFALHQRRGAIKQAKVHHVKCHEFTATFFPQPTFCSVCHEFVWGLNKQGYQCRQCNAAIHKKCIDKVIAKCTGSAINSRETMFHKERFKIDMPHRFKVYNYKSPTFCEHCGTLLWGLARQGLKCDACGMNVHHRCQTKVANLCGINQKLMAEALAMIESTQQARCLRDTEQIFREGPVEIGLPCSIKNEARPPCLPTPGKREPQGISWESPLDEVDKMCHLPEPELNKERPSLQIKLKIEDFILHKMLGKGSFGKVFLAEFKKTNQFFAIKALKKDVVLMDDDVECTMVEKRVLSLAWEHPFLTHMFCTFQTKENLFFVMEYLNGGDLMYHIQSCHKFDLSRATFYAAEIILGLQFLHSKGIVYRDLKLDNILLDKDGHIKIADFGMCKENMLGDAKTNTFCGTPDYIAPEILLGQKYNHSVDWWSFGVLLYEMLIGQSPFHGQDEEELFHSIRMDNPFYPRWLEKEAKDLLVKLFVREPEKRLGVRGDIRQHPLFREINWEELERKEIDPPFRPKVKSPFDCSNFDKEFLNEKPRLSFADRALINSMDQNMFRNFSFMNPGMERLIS
Summary of the method: as §2

Kinase activity (% control) (PKA): 92 % control | Kinase activity (% control) (DRAK1): 81 % control | Kinase activity (% control) (Lyn): 87 % control | Kinase activity (% control) (PRAK): 79 % control | Kinase activity (% control) (p70S6K): 85 % control | Kinase activity (% control) (MST1): 87 % control | Kinase activity (% control) (PI3 Kinase (p110d/p85a)): 100 % control | Kinase activity (% control) (EphA5): 98 % control | Kinase activity (% control) (PI3 Kinase (p110b/p85a)): 97 % control | Kinase activity (% control) (ROCK-I): 93 % control | Kinase activity (% control) (IGF-1R): 89 % control | Kinase activity (% control) (MLK1): 84 % control | Kinase activity (% control) (PI3 Kinase (p120g)): 98 % control | IC50 (Jurkat cells [2]; Homo sapiens, read-out: IC50 based on proliferation): 1670 ± 30 nM | Kinase activity (% control) (CDK6/cyclinD3): 103 % control | Kinase activity (% control) (NEK2): 106 % control | IC50 (RS4;11 cells; Homo sapiens, RS4-11, 72 h, read-out: IC50 based on proliferation): 540 ± 20 nM | Kinase activity (% control) (c-RAF): 92 % control | Kinase activity (% control) (SRPK1): 94 % control | Kinase activity (% control) (ASK1): 101 % control | Kinase activity (% control) (AMPKα1): 98 % control | Kinase activity (% control) (PKCθ): 96 % control
SMILES: Cc1ccc(-c2cc3ccccc3c(N)n2)cc1 [FX-9, 3-(p-Tolyl)isoquinolin-1-amine]
Apoptosis (total of early apoptotic and late apoptotic and necrotic cells) (CEM cells): 90.4% | cleaved caspase 3 protein (western blot) (cleaved caspase 3): increased amount of cleaved caspase 3 | activity at 5 µM (SEM cells [1]): 1.2% | activity at 10 µM (SEM cells [1]): 0.6% | Proliferation compared to control cells (100%) (Jurkat cells [2]; 2.5 μM): 16.3% | Apoptosis (total of early apoptotic and late apoptotic and necrotic cells) (SEM cells [3]): 75.9% | Proliferation compared to control cells (=100%) (RS4;11 cells; RS4;11, 0.5 μM, 72 h): 60.0% | p-p38 level (western blot) (p-p38): reduced | viability at 5 µM (Jurkat cells [4]): 10.4% | viability at 10 µM (Jurkat cells [4]): 13.6%
